ChEMBL document CHEMBL4002570, “Synthesis and cytostatic properties of polyfunctionalized furanoallocolchicinoids” (Eur J Med Chem, 2017)
pIC50: −log10 of the molar value. Active and inactive are the calls of the source.

Columns and labels:
BXPC-3 = assay: Cytotoxicity against 2D culture of human BxPC3 cells measured after 72 hrs by MTT assay; type: functional, cell-based; conditions: BXPC-3, 72 h
Summary of the method: (§1)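 Cells (tumor lines and HaCaT in DMEM with 10% FCS; bone-marrow MSC at passages 2-6) seeded at 3x10⁵ cells/mL 24 h before and allowed to adhere. Compounds dissolved in DMSO (20 mM stock), diluted 20 µM to 0.1 nM, exposed 72 h. MTT added for the last 6 h, formazan dissolved in DMSO, OD read at 540 nm. IC50 taken from titration curves.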

PANC-1 [1] = assay: Cytotoxicity against 2D culture of human PANC1 cells measured after 72 hrs by MTT assay; type: functional, cell-based; conditions: PANC-1, 72 h; summary of the method: as §1
COLO357 [2] = assay: Cytotoxicity against 2D culture of human Colo-357 cells measured after 72 hrs by MTT assay; type: functional, cell-based; conditions: COLO357, 72 h; summary of the method: as §1
MIA PaCa-2 [3] = assay: Cytotoxicity against 2D culture of human MIAPaCa2 cells measured after 72 hrs by MTT assay; type: functional, cell-based; conditions: MIA PaCa-2, 72 h; summary of the method: as §1
A549 = assay: Cytotoxicity against 2D culture of human A549 cells measured after 72 hrs by MTT assay; type: functional, cell-based; conditions: A549, 72 h; summary of the method: as §1
[4] = Cytotoxicity against 2D culture of human MSC measured after 72 hrs by MTT assay; type: cell-based; summary of the method: as §1
EA.hy 926 [5] = assay: Cytotoxicity against 2D culture of human EAhy926 cells measured after 72 hrs by MTT assay; type: cell-based; conditions: EA.hy 926, 72 h; summary of the method: as §1
HaCaT = assay: Cytotoxicity against 2D culture of human HaCaT cells measured after 72 hrs by MTT assay; type: cell-based; summary of the method: as §1
EA.hy 926 [6] = assay: Cytotoxicity against 3D culture of human EAhy926 cells up to 10000 nM measured after 72 hrs by MTT assay; type: cell-based; conditions: ea.hy 926, 72 h
Summary of the method: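 Spheroids formed on polyHEMA-coated plates before drug addition, then handled like 2D MTT: dilutions from 20 µM to 0.1 nM, 72 h exposure, MTT for the final 6 h, DMSO solubilization, OD at 540 nm. Inhibition index = 1 − OD(exp)/OD(control); IC50 read at the 50% cutoff.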

COLO357 [7] = assay: Induction of apoptosis in 2D culture of human Colo-357 cells assessed as accumulation at G2/M phase at 1 uM measured after 72 hrs by propidium iodide staining based flow cytometry; type: functional, cell-based
Summary of the method: (§2)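 Cultures (2D or polyHEMA spheroids) exposed to 1 µM for 72 h. Cells trypsinized, washed in ice-cold PBS, fixed in 70% ethanol for 2 h at −20 °C, stained with propidium iodide 50 µg/ml plus […] 10 µg/ml. Flow cytometry with 2000 events. Phase distribution gated on dot plots; apoptotic cells excluded in 3D histograms.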

MIA PaCa-2 [8] = assay: Induction of apoptosis in 2D culture of human MIAPaCa2 cells assessed as accumulation at G2/M phase at 1 uM measured after 72 hrs by propidium iodide staining based flow cytometry; type: functional, cell-based
COLO357 [9] = assay: Induction of apoptosis in 3D culture of human Colo-357 cells assessed as accumulation at G2/M phase at 1 uM measured after 72 hrs by propidium iodide staining based flow cytometry; type: functional, cell-based; summary of the method: as §2
MIA PaCa-2 [10] = assay: Induction of apoptosis in 3D culture of human MIAPaCa2 cells assessed as accumulation at G2/M phase at 1 uM measured after 72 hrs by propidium iodide staining based flow cytometry; type: functional, cell-based; summary of the method: as §2
COLO357 [11] = assay: Disruption of mitotic spindle in human Colo-357 cells at 1 uM measured after 72 hrs by Hoechst 33342 staining based confocal microscopic analysis; type: functional, cell-based
COLO357 [12] = assay: Induction of beta-tubulin expression in human Colo-357 cells at 1 uM measured after 24 hrs by Hoechst 33342 staining based confocal microscopic analysis; type: functional, cell-based
Summary of the method: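 Colo-357 in 2D exposed to 1 µM for 24 h, fixed, then stained with anti-β-tubulin antibody (red) and Hoechst 33342. Confocal imaging; mean fluorescence intensity from red pixel counts over several fields; significance taken at p<0.05.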

COLO357 [13] = assay: Induction of total tubulin expression in 3D culture of human Colo-357 cells measured after 48 hrs by propidium iodide staining based flow cytometry; type: functional, cell-based
Summary of the method: (§3)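 Spheroids on polyHEMA exposed to 1 µM for 48 h, trypsinized, permeabilized, stained with anti-tubulin antibody and phalloidin-AlexaFluor488 for F-actin, and analyzed by flow cytometry.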

COLO357 [14] = assay: Induction of beta-tubulin expression in human Colo-357 cells assessed as mean fluorescence intensity at 1 uM measured after 24 hrs by Hoechst 33342 staining based confocal microscopic analysis (reference value: 52 +/- 12); type: functional
COLO357 [15] = assay: Induction of F-actin expression in 3D culture of human Colo-357 cells at 1 uM measured after 48 hrs by propidium staining based flow cytometry; type: functional, cell-based; summary of the method: as §3
MIA PaCa-2 [16] = assay: Induction of F-actin expression in 3d culture of human MIAPaCa2 cells at 1 uM measured after 48 hrs by propidium staining based flow cytometry; type: functional, cell-based; summary of the method: as §3
COLO357 [17] = assay: Induction of mitochondrial membrane hyperpolarization in 3D culture of human Colo-357 cells at 1 uM measured after 48 hrs by DiOC6 dye based flow cytometry; type: functional, cell-based
Summary of the method: (§4)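 Spheroids on polyHEMA exposed to 1 µM for 48 h, trypsinized. Live cells stained for 1 h with DiOC₆ (mitochondrial potential), LysoTrackerRed (lysosomal potential) or propidium iodide (membrane permeability), then analyzed by flow cytometry.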

MIA PaCa-2 [18] = assay: Induction of mitochondrial membrane hyperpolarization in 3D culture of human MIAPaCa2 cells at 1 uM measured after 48 hrs by DiOC6 dye based flow cytometry; type: functional, cell-based; summary of the method: as §4
COLO357 [19] = assay: Induction of lysosomal membrane hyperpolarization in 3D culture of human Colo-357 cells at 1 uM measured after 48 hrs by LysoTrackRed dye based flow cytometry; type: functional, cell-based; summary of the method: as §4
MIA PaCa-2 [20] = assay: Induction of lysosomal membrane hyperpolarization in 3D culture of human MIAPaCa2 cells at 1 uM measured after 48 hrs by LysoTrackRed dye based flow cytometry; type: functional, cell-based; summary of the method: as §4
COLO357 [21] = assay: Induction of cell membrane permeability in 3D culture of human Colo-357 cells at 1 uM measured after 48 hrs by propidium iodide staining based flow cytometry; type: functional; summary of the method: as §4
MIA PaCa-2 [22] = assay: Induction of cell membrane permeability in 3D culture of human MIAPaCa2 cells at 1 uM measured after 48 hrs by propidium iodide staining based flow cytometry; type: functional; summary of the method: as §4
PANC-1 [23] = assay: Disruption of preformed spheroids in human PANC1 cells at 1 uM measured after 48 hrs by propidium staining based flow cytometry; type: functional, cell-based
MIA PaCa-2 [24] = assay: Disruption of preformed spheroids in human MIAPaCa2 cells at 1 uM measured after 48 hrs by propidium staining based flow cytometry; type: functional, cell-based
COLO357 [25] = assay: Disruption of preformed spheroids in human Colo-357 cells at 1 uM measured after 48 hrs by propidium staining based flow cytometry; type: functional, cell-based

Structure (SMILES) | pIC50 (BXPC-3) | pIC50 (PANC-1 [1]) | pIC50 (COLO357 [2]) | pIC50 (MIA PaCa-2 [3]) | pIC50 (A549) | pIC50 [4] | pIC50 (EA.hy 926 [5]) | pIC50 (HaCaT) | Activity (EA.hy 926 [6]) | Activity (COLO357 [7]) | Activity (MIA PaCa-2 [8]) | Activity (COLO357 [9]) | Activity (MIA PaCa-2 [10]) | Activity (COLO357 [11]) | Activity (COLO357 [12]) | Activity (COLO357 [13]) | Flu intensity (COLO357 [14]) | Activity (COLO357 [15]) | Activity (MIA PaCa-2 [16]) | Activity (COLO357 [17]) | further results
COc1cc2c(c(OC)c1OC)-c1cc3cc(CO)oc3cc1C(=O)CC2 | 7.80 | 7.80 | 7.80 | 7.19 | 7.80 | < 6.10 | < 6.10 | 7.80 | Non-Toxic | Active | Active | Active | Active | Active | Active | Active | 73 | inactive | Active | Active | Activity (MIA PaCa-2 [18]): Active; Activity (COLO357 [19]): Active; Activity (MIA PaCa-2 [20]): Active; Activity (COLO357 [21]): Active; Activity (MIA PaCa-2 [22]): Active; Activity (PANC-1 [23]): Active; Activity (MIA PaCa-2 [24]): Active; Activity (COLO357 [25]): Active
COc1cc2c(c(OC)c1OC)-c1cc3cc(CO)oc3cc1C(O)CC2 (centres undefined) | 7.80 | 7.80 | 7.80 | 7.80 | 7.80 | < 6.10 | < 6.10 | 7.80 | Non-Toxic | Active | Active | Active | Active | Active | Active | Active | 110 | Active | Active | Active | Activity (MIA PaCa-2 [18]): Active; Activity (COLO357 [19]): Active; Activity (MIA PaCa-2 [20]): Active; Activity (COLO357 [21]): Active; Activity (MIA PaCa-2 [22]): Active; Activity (PANC-1 [23]): Active; Activity (MIA PaCa-2 [24]): Active; Activity (COLO357 [25]): Active
COc1cc2c(c(OC)c1OC)-c1cc3cc(CCO)oc3cc1C(O)CC2 (centres undefined) | 6.40 | 6.40 | < 6.40 | < 6.40 | 6.40 |  |  |  |  |  |  |  |  |  |  |  |  |  |  |  | 
COc1cc2c(c(OC)c1OC)-c1ccc(OC)c(=O)cc1[C@@H](NC(C)=O)CC2 [COLCHICINE] | 7.10 | 7.10 | 6.80 | 6.80 | 6.40 | < 6.10 | < 6.10 | 7.10 | Non-Toxic | Active | Active | Active | Active | Active | Active | Active | 74 | inactive | Active | Active | Activity (MIA PaCa-2 [18]): Active; Activity (COLO357 [19]): Active; Activity (MIA PaCa-2 [20]): Active; Activity (COLO357 [21]): Active; Activity (MIA PaCa-2 [22]): Active; Activity (PANC-1 [23]): Active; Activity (MIA PaCa-2 [24]): Active; Activity (COLO357 [25]): Active
COc1cc2c(c(OC)c1OC)-c1cc3cc(C(C)O)oc3cc1C(O)CC2 (centres undefined) | 7.52 | 7.52 | 7.19 | 7.19 | 7.10 |  |  |  |  |  |  |  |  |  |  |  |  |  |  |  | 
COc1cc2c(c(OC)c1OC)-c1cc3cc(COC(C)=O)oc3cc1C(=O)CC2 | 7.80 | 7.80 | 7.80 | 7.80 | 7.10 |  |  |  |  |  |  |  |  |  |  |  |  |  |  |  | 
COc1cc2c(c(OC)c1OC)-c1cc3cc(CCO)oc3cc1C(=O)CC2 | 6.40 | 6.40 | < 6.40 | < 6.40 | 6.40 |  |  |  |  |  |  |  |  |  |  |  |  |  |  |  | 
COc1cc2c(c(OC)c1OC)-c1cc3cc(C(C)O)oc3cc1C(=O)CC2 (centres undefined) | 7.10 | 7.15 | 7.00 | < 7.00 | 7.40 |  |  |  |  |  |  |  |  |  |  |  |  |  |  |  | 
